Data on 1 compound can be found in ChEMBL document CHEMBL4765307, “Design, synthesis and biological activity of novel 2,3,4,5-tetra-substituted thiophene derivatives as PI3Kα inhibitors with potent antitumor activity” (Eur J Med Chem, 2020).

Molecules are shown by their SMILES.

A short description of data set [1]: Apparent permeability across apical to basolateral side in human Caco2 cells at 2 uM incubated for 2 hrs by LC-MS/MS analysis. The format is ADME, cell-based. Conditions: Caco-2. An outline of the steps: (§1)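 Caco-2 monolayers grown 21–28 days; compound 2 µM both directions in duplicate, DMSO <1%; 2 h at 37 °C, 5% CO2 without shaking. Donor and receiver levels by LC/MS/MS; integrity by lucifer yellow. Papp = (dCr/dt)×Vr/(A×C0); efflux ratio = Papp(B-A)/Papp(A-B).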
(Caco-2 monolayers are a common model of the intestinal barrier.)

Data set [2] in a line: Efflux ratio of permeability from basolateral to apical over apical to basolateral side in human Caco2 cells at 2 uM incubated for 2 hrs by LC-MS/MS analysis. It counts as ADME, cell-based. Conditions: Caco-2. The method in brief:
as §1

The subject of the next data set is T47D. The data set can be described thus: Antiproliferative activity against human T47D cells harboring PIK3CA mutation assessed as reduction in cell viability after 3 days by CellTiter-Glo luminescence assay. The following applies: 72 h. The format is functional, cell-based. An outline of the steps:
(§2)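 ATCC lines, 10% FBS: T47D, H1975, H460 in RPMI1640; U87MG in DMEM; A549 in F12K. Seeded 3×10^3 per well the day before, exposed to 3-fold serial dilutions or DMSO for 3 days at 37 °C, 5% CO2; CellTiter-Glo luminescence.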
For orientation: In ATP-based viability assays light output follows the ATP content of the culture.

The target in the next data set is CYP2D6 (Homo sapiens, UniProt P10635). The data set can be described thus: Inhibition of CYP2D6 in human liver microsomes using dextromethorphan as substrate at 10 uM preincubated for 10 mins followed by incubation with NADPH for 10 mins by LC- MS/MS analysis. It counts as ADME. The following applies: probe dextromethorphan, time 20 min. An outline of the steps: (§3)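 Human liver microsomes 0.25 mg/mL with probe substrate (CYP1A2 10 µM phenacetin; CYP2D6 5 µM dextromethorphan; CYP3A4 2 µM midazolam), test compound 10 µM; 10 min preincubation at 37 °C, NADPH added (final 10 mM), 10 min at 37 °C; stopped with cold acetonitrile containing internal standards; LC-MS/MS.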
Sequence of CYP2D6 (P10635 whole entry): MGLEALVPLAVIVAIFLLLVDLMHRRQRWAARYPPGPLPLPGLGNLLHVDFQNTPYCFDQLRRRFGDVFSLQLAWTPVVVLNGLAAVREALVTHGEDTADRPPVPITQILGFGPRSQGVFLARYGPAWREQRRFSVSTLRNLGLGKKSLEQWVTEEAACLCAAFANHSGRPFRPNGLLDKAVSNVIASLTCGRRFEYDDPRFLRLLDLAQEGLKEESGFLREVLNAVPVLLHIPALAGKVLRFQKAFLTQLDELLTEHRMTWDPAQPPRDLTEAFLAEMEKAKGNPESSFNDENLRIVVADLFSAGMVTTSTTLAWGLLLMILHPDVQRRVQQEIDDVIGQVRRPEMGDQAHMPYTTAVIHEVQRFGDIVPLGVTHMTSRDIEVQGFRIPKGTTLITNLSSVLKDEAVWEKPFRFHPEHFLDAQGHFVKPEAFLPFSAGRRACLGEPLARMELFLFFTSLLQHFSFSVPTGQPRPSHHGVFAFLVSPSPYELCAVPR
For orientation: Microsomes from liver hold many membrane-bound enzymes, among them those of drug oxidation.

The nature of data set [3]: Half life in rat liver microsomes at 1 uM by LC-MS/MS analysis. The format is ADME, Microsome. An outline of the steps: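 Compound 1 µM with human or rat microsomes 0.5 mg/mL, preincubated 10 min at 37 °C in 100 mM potassium phosphate pH 7.4, 10 mM MgCl2; started with NADPH, sampled 0–60 min, quenched with cold acetonitrile, LC–MS/MS. A parallel no-NADPH control was run.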

For data set [4], the target named is Phosphatidylinositol 4,5-bisphosphate 3-kinase catalytic subunit alpha isoform (Homo sapiens) (UniProt P42336). Kind of data set: Inhibition of PI3Kalpha in human T47D cells assessed as inhibition of insulin-stimulated Akt phosphorylation at Ser473 residue at 0.1 uM preincubated for 2 hrs followed by incubation with insulin for 2 hrs by western blot analysis relative to control. The format is cell-based. Conditions: time 4.0 hrs. The method in brief:
(§4)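 T47D cells given compound at 37 °C for 2 h, then stimulated with 1 µg/mL insulin for 2 h; lysed in RIPA with protease/phosphatase inhibitors and 1 mM PMSF; BCA-normalised SDS-PAGE, PVDF blot probed overnight at 4 °C for total Akt and pAkt Ser473, infrared secondary detection.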

Data set [5] deals with PI3-kinase p110-alpha/p85-alpha (Homo sapiens, UniProt P42336). Kind of data set: Inhibition of His-tagged human full length PI3Kalpha coexpressed with p85 alpha in baculovirus expression system using PIP2 peptide as substrate incubated for 1 hr in presence ATP by Kinase-Glo assay.
Sequence of PI3-kinase p110-alpha/p85-alpha (P27986 whole entry, canonical isoform): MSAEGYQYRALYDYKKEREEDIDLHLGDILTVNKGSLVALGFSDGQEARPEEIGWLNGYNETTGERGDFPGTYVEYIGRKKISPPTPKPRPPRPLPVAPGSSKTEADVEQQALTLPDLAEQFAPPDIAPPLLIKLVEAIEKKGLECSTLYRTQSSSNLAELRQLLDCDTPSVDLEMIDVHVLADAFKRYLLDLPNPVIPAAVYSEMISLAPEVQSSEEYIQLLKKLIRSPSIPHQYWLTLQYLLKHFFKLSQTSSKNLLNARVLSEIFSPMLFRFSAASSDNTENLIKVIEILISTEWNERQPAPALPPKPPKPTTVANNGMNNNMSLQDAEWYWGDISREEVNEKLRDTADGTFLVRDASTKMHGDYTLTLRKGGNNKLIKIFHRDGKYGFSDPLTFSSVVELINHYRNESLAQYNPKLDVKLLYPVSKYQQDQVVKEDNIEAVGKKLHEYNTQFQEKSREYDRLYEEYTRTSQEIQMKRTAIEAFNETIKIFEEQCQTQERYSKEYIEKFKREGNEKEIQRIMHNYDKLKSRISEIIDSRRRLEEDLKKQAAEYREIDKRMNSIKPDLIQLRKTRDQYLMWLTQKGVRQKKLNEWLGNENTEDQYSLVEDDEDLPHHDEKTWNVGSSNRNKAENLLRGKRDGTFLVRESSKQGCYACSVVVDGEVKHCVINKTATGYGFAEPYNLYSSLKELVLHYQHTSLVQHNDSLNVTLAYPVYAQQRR
Sequence of PI3-kinase p110-alpha/p85-alpha (P42336 whole entry, canonical isoform): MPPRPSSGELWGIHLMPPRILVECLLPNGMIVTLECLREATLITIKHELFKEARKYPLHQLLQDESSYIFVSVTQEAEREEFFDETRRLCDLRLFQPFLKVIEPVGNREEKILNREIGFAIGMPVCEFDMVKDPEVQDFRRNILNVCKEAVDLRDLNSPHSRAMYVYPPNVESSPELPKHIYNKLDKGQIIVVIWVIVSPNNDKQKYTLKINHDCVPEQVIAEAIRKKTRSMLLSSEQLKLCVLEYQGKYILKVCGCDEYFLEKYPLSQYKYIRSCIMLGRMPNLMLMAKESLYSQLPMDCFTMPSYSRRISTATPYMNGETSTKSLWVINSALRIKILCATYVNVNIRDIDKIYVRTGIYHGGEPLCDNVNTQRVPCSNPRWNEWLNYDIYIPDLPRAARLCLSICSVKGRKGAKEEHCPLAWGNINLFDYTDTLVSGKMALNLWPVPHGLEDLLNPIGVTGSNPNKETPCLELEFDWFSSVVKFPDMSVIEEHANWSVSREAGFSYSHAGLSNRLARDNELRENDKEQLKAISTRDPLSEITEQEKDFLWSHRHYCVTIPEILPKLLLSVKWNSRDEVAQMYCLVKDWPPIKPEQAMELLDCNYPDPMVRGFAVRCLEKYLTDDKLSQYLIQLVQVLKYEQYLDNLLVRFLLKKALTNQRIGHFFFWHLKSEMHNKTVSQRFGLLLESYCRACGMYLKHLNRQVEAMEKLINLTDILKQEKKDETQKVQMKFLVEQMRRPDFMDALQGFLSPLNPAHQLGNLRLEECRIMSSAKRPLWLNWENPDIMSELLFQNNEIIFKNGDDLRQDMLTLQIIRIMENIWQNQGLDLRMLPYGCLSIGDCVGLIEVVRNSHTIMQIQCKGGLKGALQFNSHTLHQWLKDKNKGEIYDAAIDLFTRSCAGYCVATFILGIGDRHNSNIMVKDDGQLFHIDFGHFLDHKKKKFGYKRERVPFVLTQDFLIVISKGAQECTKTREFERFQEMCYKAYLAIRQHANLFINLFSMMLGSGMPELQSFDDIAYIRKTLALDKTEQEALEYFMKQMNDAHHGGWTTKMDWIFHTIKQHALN
Data set [6] has as its target Phosphatidylinositol 4,5-bisphosphate 3-kinase catalytic subunit alpha isoform (Homo sapiens) (UniProt P42336). Kind of data set: Inhibition of PI3Kalpha in human T47D cells assessed as inhibition of insulin-stimulated Akt phosphorylation at Ser473 residue at 1 uM preincubated for 2 hrs followed by incubation with insulin for 2 hrs by western blot analysis relative to control. The format is cell-based. The following applies: time 4.0 hrs. The method in brief: as §4

A further data set has as its target CYP3A4 (Homo sapiens, UniProt P08684). Kind of data set: Inhibition of CYP3A4 in human liver microsomes using midazolam as substrate at 10 uM preincubated for 10 mins followed by incubation with NADPH for 10 mins by LC- MS/MS analysis. It counts as ADME. Conditions: probe midazolam, time 20 min. The method in brief: as §3
A short description of data set [7]: Cmax in Sprague-Dawley rat at 5 mg/kg, iv measured after 24 hrs by LC-MS/MS analysis. It counts as ADME, organism-based. Further details: route intravenous, dose 5 mg/kg, time 24 hrs. The following applies: in vivo. The method in brief:
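Male SD rats (n=6), single 5 mg/kg intravenous dose; heparinised blood at 0.083–24 h, centrifuged at 4 °C; plasma quantified by LC–MS/MS; noncompartmental parameters.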

A further data set concerns A549. Kind of data set: Antiproliferative activity against human A549 cells assessed as reduction in cell viability after 3 days by CellTiter-Glo luminescence assay. The format is functional, cell-based. Conditions: A549, 72 h. The method in brief:
as §2

The target of data set [8] is Phosphatidylinositol 4,5-bisphosphate 3-kinase catalytic subunit alpha isoform (Homo sapiens) (UniProt P42336). Kind of data set: Inhibition of PI3Kalpha in human T47D cells assessed as inhibition of insulin-stimulated Akt phosphorylation at Ser473 residue preincubated for 2 hrs followed by incubation with insulin for 2 hrs by western blot analysis relative to control. It counts as cell-based. Conditions: dose 0.1-3 µM, time 4.0 hrs. The method in brief: as §4
Sequence of Phosphatidylinositol 4,5-bisphosphate 3-kinase catalytic subunit alpha isoform (Homo sapiens) (P42336 whole entry, canonical isoform): as above

A short description of data set [9]: Apparent permeability across basolateral to apical side in human Caco2 cells at 2 uM incubated for 2 hrs by LC-MS/MS analysis. The format is ADME, cell-based. Conditions: Caco-2. An outline of the steps: as §1
Data set [10] addresses PI3-kinase p110-delta/p85-alpha (Homo sapiens, UniProt O00329). The data set can be described thus: Inhibition of N-terminal His6-tagged human recombinant full length PI3Kdelta co-expressed with human recombinant full length P85alpha in baculovirus infected Sf21 cells using PIP2 peptide as substrate incubated for 2 hrs in presence ATP by ADP-Glo Kinase Assay. An outline of the steps:
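ADP-Glo reagent 1 for 40 min, then reagent 2 with 60 min equilibration. IC50 from inhibition curves; average of at least two runs.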

For the next data set, the system named is U-87 MG. Kind of data set: Antiproliferative activity against human U87MG cells harboring PTEN deletion assessed as reduction in cell viability after 3 days by CellTiter-Glo luminescence assay. The format is functional, cell-based, U-87MG ATCC. Conditions: 72 h. An outline of the steps:
as §2

Data set [11] has as its target Phosphatidylinositol 4,5-bisphosphate 3-kinase catalytic subunit gamma isoform (Homo sapiens, UniProt P48736). The data set can be described thus: Inhibition of GST-tagged human recombinant PI3Kgamma catalytic domain (468 to 1203 residues) expressed in insect cells using PIP2 peptide as substrate incubated for 1 hr in presence ATP by ADP-Glo Kinase Assay. An outline of the steps:
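ADP-Glo reagent 1 for 40 min, then reagent 2 with 60 min equilibration before reading. IC50 taken from inhibition curves; average of at least two runs.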

Sequence of Phosphatidylinositol 4,5-bisphosphate 3-kinase catalytic subunit gamma isoform (P48736 whole entry, the tested form may be a part, canonical isoform): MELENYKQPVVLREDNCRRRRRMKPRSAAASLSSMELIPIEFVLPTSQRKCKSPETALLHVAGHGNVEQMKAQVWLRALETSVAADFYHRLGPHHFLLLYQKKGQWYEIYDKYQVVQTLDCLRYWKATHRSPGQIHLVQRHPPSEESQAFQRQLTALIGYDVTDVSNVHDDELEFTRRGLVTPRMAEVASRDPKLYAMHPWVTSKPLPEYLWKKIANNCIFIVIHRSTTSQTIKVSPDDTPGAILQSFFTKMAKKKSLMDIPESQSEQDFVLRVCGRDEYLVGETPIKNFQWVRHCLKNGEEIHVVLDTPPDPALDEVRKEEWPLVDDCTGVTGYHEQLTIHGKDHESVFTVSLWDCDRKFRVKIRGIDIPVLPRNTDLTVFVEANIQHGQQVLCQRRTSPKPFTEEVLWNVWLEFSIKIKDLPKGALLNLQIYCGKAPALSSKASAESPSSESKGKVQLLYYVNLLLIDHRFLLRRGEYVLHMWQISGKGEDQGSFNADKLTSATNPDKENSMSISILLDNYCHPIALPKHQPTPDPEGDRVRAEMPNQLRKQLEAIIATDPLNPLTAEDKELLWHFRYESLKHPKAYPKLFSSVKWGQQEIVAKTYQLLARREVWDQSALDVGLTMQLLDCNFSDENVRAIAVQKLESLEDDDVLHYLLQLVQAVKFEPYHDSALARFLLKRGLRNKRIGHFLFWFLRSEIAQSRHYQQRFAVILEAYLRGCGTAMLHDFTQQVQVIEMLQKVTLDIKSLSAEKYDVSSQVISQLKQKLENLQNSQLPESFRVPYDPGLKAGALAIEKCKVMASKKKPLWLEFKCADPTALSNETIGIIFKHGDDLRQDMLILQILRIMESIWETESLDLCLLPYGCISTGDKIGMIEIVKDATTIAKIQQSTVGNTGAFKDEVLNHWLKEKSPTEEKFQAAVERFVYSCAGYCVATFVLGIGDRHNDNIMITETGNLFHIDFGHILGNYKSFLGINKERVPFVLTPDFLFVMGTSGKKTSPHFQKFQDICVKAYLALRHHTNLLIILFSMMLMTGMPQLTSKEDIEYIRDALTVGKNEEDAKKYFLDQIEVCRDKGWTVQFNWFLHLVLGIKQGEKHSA
Sequence of PI3-kinase p110-delta/p85-alpha (P27986 whole entry): as the sequence (P27986 whole entry, canonical isoform) above
Sequence of PI3-kinase p110-delta/p85-alpha (O00329 whole entry): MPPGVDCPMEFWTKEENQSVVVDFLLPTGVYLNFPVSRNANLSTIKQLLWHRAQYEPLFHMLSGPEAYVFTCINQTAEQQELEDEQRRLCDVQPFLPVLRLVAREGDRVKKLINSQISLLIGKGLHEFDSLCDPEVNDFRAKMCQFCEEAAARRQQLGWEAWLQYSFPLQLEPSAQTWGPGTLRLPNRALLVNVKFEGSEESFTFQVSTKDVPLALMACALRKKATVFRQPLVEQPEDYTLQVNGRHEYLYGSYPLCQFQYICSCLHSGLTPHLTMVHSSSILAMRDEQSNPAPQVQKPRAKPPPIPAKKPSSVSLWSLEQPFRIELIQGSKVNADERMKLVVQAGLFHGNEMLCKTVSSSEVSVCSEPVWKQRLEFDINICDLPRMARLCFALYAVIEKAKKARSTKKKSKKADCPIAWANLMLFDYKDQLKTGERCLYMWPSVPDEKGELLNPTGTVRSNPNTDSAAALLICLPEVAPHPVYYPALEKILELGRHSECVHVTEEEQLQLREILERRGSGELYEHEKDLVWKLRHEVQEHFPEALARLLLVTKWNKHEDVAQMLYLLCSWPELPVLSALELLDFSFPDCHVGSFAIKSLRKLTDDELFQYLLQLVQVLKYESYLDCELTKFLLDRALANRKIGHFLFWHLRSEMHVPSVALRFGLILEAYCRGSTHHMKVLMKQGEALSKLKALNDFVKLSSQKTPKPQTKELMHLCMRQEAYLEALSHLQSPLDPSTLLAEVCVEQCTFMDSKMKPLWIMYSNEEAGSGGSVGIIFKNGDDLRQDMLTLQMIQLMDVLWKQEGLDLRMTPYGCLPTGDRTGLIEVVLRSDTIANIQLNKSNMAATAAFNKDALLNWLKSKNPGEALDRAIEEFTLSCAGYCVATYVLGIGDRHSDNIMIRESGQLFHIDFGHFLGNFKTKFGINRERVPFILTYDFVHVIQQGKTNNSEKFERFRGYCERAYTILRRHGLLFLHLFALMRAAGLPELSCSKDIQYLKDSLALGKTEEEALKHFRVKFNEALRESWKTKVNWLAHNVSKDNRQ
Sequence of CYP3A4 (P08684 whole entry): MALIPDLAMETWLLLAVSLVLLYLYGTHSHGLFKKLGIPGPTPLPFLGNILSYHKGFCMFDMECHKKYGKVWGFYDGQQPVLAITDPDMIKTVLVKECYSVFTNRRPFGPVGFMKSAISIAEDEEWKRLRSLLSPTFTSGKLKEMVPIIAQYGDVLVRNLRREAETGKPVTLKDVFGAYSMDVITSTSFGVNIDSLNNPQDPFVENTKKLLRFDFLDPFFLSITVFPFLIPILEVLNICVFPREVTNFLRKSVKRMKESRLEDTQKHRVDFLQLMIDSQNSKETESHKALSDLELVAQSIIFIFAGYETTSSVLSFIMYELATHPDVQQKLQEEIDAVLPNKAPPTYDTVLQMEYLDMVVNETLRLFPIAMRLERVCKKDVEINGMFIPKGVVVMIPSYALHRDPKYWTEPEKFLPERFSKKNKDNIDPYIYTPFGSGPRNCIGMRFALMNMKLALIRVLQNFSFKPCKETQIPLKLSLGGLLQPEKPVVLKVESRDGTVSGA

Regarding `N#Cc1c(N2CCOCC2)sc(-c2nc[nH]n2)c1-c1ccc(NC(=O)Nc2ccccc2Cl)cc1`, in data set [1], the Papp A→B (commonly how fast a substance crosses the layer from the apical side) at 2 h, 2 µM came out at 7.8 ×10⁻⁶ cm/s. In addition, in data set [2], the efflux ratio – broadly, the permeability from basolateral to apical divided by that in the opposite direction, in the common usage – at 2 h, 2 µM was 1.08. The IC50 (as a rule, the concentration that gives 50% inhibition) in the data set with T47D turned out to be 310 nM; in data set [5], 9.2 nM; in the data set on A549 it was 3840 nM; in data set [10], 275 nM; in the data set with U-87 MG, 2860 nM; in [11], 258 nM. Moreover, the inhibition (in general, the relative decrease from the control value, in per cent) at 10 min, 10 µM against CYP2D6 amounted to 28%; at CYP3A4 it was 1.5%. Besides, in [3], the half-life (in general, how long it takes for the measured level to halve) at 1 µM is 44.7 min. Further, the inhibition is 58% in data set [4], 78% in data set [6] and “Dose-dependent effect” in data set [8]. The Ki (in general, a measure of affinity in units of concentration, obtained from inhibition or displacement) is 5.1 nM in data set [5], 245 nM in data set [10] and 193 nM in data set [11]. Besides, in data set [7], the Cmax – broadly, the highest concentration seen after dosing – came out at 2570 ng/mL. In addition, the Papp B→A (commonly the apparent permeability from the basolateral to the apical side of a cell layer) at 2 h, 2 µM in [9] is 8.4 ×10⁻⁶ cm/s.
